# Results from PubChem BioAssay.
# Activity calls are given as the source filed them.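 How the source made its calls, unless noted: active means current rise at least 3 SD above the untreated control mean in each of two repeat wells; inactive means the rest.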
# Tests used:
# [1] = thallium flux activation in parental CHO cells, counter-screen for KCNQ1 potentiator project (AID 493006;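 active means duplicate-averaged activation above buffer control mean plus 5 SD of those controls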); settings: parental CHO-K1 cells, FluxOR thallium flux, at 10 µM; active compounds read high
# Summary of the method: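 Assay system: Untransfected host CHO-K1 cells with FluxOR thallium dye | Probe or stimulus: Potassium/thallium depolarization pulse | Schedule: Overnight 37 °C plating, 90 min RT dye, 20 min compound | Detection: Kinetic thallium-flux fluorescence | Read-out: Max-minus-min fluorescence over baseline, percent of buffer-to-R-L3 span | Benchmarks: Low control buffer, high control R-L3 activator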
# [2] = target: Potassium voltage-gated channel subfamily KQT member 1 (Homo sapiens) (UniProt P51787); test: KCNQ1 potassium channel potentiators, confirmation, FluxOR thallium flux, CHO cells, duplicates (AID 493007;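 active means potentiation averaged over duplicate wells exceeding buffer-only control mean by more than 3 SD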;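 on outcome: cells depolarized by a potassium plus thallium sulfate stimulus after compound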); settings: KCNQ1 cell line, FluxOR thallium flux fluorescence, at 10 µM; active compounds read high, % of reference activator effect, buffer zero
# Summary of the method: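 Material: KCNQ1-expressing CHO cell line; Incubation: FluxOR dye loading 90 min, compound exposure 20 min, room temperature; Detection: FluxOR Tl+ flux fluorescence, 10 s baseline plus 110 s recording; Read-out: percent activation between buffer and R-L3 responses; Control set: buffer-only wells as 0% and R-L3 activator as 100%; Replication: duplicate wells per compound.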
# [3] = target: Potassium voltage-gated channel subfamily KQT member 2 (Rattus norvegicus) (UniProt O88943); test: rat KCNQ2 channel potentiation, selectivity assay for KCNQ1 potentiator project, KCNQ2-CHO-K1 cells (AID 493009;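 active means mean duplicate potentiation above the buffer control mean plus 5 SD of buffer wells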;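 further: assay conditions were tuned for KCNQ1 rather than KCNQ2 modulators; signal is max minus min fluorescence divided by baseline after thallium stimulus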); settings: FluxOR thallium flux fluorescence, at 10 µM; active compounds read high, scaled: buffer 0, activator control 100
# [4] = target: Potassium voltage-gated channel subfamily KQT member 1 (Homo sapiens) (UniProt P51787); test: KCNQ1 channel current potentiators, confirmation, orthogonal assay for KCNQ1 potentiator project, IonWorks patch clamp, KCNQ1-CHO cells (AID 493184); settings: automated patch clamp current, at 10 µM; active compounds read high;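 on current potentiation: percent change of the same well's current before compound addition so 0% = no change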
# Summary of the method: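 assay system = KCNQ1-expressing CHO cells | medium = external bath solution at pH 7.4 | probe or stimulus = 2,000 ms depolarization, -90 to +40 mV | compound dosing = 10 µM final, single point | measured by = automated voltage clamp, amphotericin B perforated patch | measure = percent current increase versus pre-compound level | replication = duplicates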
# Potassium voltage-gated channel subfamily KQT member 1 (Homo sapiens), sequence (P51787 whole entry, looked up): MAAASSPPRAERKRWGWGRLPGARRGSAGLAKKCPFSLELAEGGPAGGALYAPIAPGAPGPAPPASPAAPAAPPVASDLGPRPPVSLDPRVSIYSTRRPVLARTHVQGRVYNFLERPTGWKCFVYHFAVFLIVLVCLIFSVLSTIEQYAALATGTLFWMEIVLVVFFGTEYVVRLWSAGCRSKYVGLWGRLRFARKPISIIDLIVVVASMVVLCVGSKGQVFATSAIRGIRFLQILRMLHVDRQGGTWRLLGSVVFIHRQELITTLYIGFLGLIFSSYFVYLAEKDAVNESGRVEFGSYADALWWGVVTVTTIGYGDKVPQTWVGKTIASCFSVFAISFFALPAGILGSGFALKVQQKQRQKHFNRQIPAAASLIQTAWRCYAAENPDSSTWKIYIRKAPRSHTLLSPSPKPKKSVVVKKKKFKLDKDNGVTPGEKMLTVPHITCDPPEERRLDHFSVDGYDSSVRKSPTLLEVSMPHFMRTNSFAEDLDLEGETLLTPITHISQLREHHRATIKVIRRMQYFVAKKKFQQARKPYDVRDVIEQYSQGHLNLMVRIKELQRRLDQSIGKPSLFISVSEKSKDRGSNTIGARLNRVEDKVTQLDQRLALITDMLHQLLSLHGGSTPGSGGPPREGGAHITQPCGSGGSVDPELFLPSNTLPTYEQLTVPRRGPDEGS
# Potassium voltage-gated channel subfamily KQT member 2 (Rattus norvegicus), sequence (O88943 whole entry, looked up): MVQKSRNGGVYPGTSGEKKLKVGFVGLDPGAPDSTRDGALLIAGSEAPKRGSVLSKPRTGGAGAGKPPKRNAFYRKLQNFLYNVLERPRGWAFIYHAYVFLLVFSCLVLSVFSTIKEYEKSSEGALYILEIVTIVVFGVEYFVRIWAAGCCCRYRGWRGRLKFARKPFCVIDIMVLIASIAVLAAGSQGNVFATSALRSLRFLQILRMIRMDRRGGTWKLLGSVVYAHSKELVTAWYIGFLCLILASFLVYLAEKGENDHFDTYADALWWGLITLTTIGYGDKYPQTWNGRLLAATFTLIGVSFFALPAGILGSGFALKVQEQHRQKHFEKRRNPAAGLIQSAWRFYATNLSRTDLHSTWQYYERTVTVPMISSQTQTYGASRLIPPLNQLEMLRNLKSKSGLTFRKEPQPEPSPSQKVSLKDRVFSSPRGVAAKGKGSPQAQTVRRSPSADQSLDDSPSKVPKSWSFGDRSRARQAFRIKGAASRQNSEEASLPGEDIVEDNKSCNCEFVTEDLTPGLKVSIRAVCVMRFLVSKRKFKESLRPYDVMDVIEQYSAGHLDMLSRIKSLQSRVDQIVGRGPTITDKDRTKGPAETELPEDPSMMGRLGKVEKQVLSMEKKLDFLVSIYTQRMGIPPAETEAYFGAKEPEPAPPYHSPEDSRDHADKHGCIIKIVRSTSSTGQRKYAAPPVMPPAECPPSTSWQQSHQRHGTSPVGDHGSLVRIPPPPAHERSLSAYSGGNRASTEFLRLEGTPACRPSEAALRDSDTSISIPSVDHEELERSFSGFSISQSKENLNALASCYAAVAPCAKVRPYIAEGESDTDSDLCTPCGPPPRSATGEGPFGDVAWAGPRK
Compound,outcome [1],outcome [2],outcome [3],outcome [4],activation [1],potentiation [2],potentiation [3],current potentiation [4]
O=C(CN(Cc1ccccc1Cl)C(=O)c1csnn1)NC1CCCC1,inactive,inactive,inactive,inactive,–,–,–,–
Fc1ccc(-n2nnc(-c3ccccc3)n2)cc1,inactive,inactive,inactive,inactive,–,–,–,–
COc1ccc(CNC(=O)C2CC(c3cccc(OC)c3)=NO2)cc1 (stereo not given),inactive,inactive,inactive,inactive,–,–,–,–
O=C1CCC(c2ccc(-n3ccnc3)cc2)=NN1,inactive,inactive,inactive,inactive,–,–,–,–
Nc1nc(N)c(N=Nc2ccc(C(=O)O)cc2)c(N)n1,inactive,inactive,inactive,inactive,–,–,–,–
Cc1cc(OCC(=O)NNC(=O)c2cnccn2)cc(C)c1Cl,–,–,–,inactive,200% (active),22% (active),279% (active),–
O=C(N/N=C1/C(=O)c2cccc3cccc1c23)c1ccc(Cl)cc1,–,–,inactive,inactive,145% (active),83.5% (active),–,–
Cc1sc2ncnc(SCC(=O)c3ccc(O)cc3O)c2c1C,–,–,–,inactive,150% (active),20.5% (active),176% (active),–
O=C(NC(=S)Nc1cccc(C(F)(F)F)c1)c1csnn1,–,–,–,inactive,595% (active),308% (active),618% (active),–
COc1ccc2c(-c3ccccc3)cc(=S)[nH]c2c1,–,–,–,inactive,210% (active),50.5% (active),231% (active),–
CCCS(=O)(=O)c1c(S(=O)(=O)CCC)c2c(C(N)=O)cccn2c1C(=O)c1ccc(F)cc1,inactive,inactive,inactive,inactive,–,–,–,–
COc1cccc2sc(NNC(=O)C3COc4ccccc4O3)nc12 (stereo not given),inactive,inactive,inactive,inactive,–,–,–,–
COc1cccc(/C=N/Nc2snc(SC)c2C#N)c1O,inactive,inactive,inactive,inactive,–,–,–,–
Cn1c(=O)c2nc3ccccc3nc2n(C)c1=O,–,–,–,inactive,168% (active),30.5% (active),184% (active),–
CCCn1cc(NC(=O)c2cc(-c3ccccc3)on2)cn1,inactive,–,inactive,inactive,–,25% (active),–,–
Cc1cc(N=Cc2cc(Br)ccc2O)no1,–,inactive,inactive,inactive,144% (active),–,–,–
Cc1ccc(NC(=S)NC(=O)c2cncc(Br)c2)cc1Cl,–,–,–,inactive,323% (active),246% (active),449% (active),–
CCCC(=O)n1nc(-c2ccccc2)nc1N,inactive,inactive,inactive,inactive,–,–,–,–
O=C(COC(=O)c1ccccc1)Nc1ccccc1N1CCOCC1,inactive,inactive,inactive,inactive,–,–,–,–
COc1ccc(CCC(=O)NCCOc2ccc(C)cc2)cc1,inactive,inactive,inactive,inactive,–,–,–,–

Compound,outcome [1],outcome [2],outcome [3],outcome [4],activation [1],potentiation [2],potentiation [3],current potentiation [4]
Oc1c(Br)cc(Br)cc1C=Nc1ccc2c(c1)OCO2,–,inactive,inactive,inactive,172% (active),–,–,–
Fc1cccc(/C=N/NC(=S)Nc2ccccc2Cl)c1,inactive,–,–,inactive,–,41.5% (active),158% (active),–
Cc1ccc2c(c1)c(C)c(C)n2CC(O)CN1CCCCC1C (stereo not given),inactive,inactive,inactive,inactive,–,–,–,–
COc1ccc(CCN(C)CC(O)COc2c(C)ccc(C)c2C)cc1OC (stereo not given),inactive,inactive,inactive,inactive,–,–,–,–
Cc1ccc2sc(N(CCCN(C)C)C(=O)CCS(=O)(=O)c3ccccc3)nc2c1C,inactive,inactive,inactive,inactive,–,–,–,–
Cc1csc(=O)n1CCC(=O)OCC(=O)NCc1ccc(F)cc1,inactive,inactive,–,inactive,–,–,186% (active),–
O=S(=O)(NCCOc1ccccc1)c1ccc2ccccc2c1,inactive,inactive,inactive,inactive,–,–,–,–
Cc1ccc(N=Cc2cc(Br)cc(Cl)c2O)cc1,–,–,–,inactive,201% (active),19% (active),142% (active),–
CNC(=S)N/N=C/c1cc(Br)cc(Br)c1O,–,inactive,inactive,inactive,168% (active),–,–,–
CCOC(=O)c1c(-c2ccccc2)oc2ccc(O)c(CN3CCN(C)CC3)c12,inactive,inactive,inactive,inactive,–,–,–,–
CC(C)n1c(O)c(N=NC(=O)C2COc3ccccc3O2)c2ccccc21 (stereo not given),–,–,–,inactive,234% (active),66.5% (active),208% (active),–
CCOc1ccc(-c2c(=O)n(O)c3ccccc3[n+]2[O-])cc1,–,–,–,inactive,224% (active),59.5% (active),254% (active),–
Cc1ccccc1C([O-])=Nc1ccc[n+](-c2nc3ccccc3nc2NS(=O)(=O)c2ccccc2)c1,inactive,inactive,inactive,inactive,–,–,–,–
Cn1nccc1C(=O)NC(=S)Nc1cc(Cl)cc(Cl)c1,–,–,–,inactive,141% (active),20.5% (active),178% (active),–
C=CCn1sc(=N)c(C#N)c1N,–,–,–,inactive,528% (active),195% (active),492% (active),–
O=C(NC(=S)N1CCCCCC1)c1ccc(Cl)cc1Cl,–,inactive,–,inactive,148% (active),–,158% (active),–
COC(=O)c1cccnc1NC(=S)NC1CCCCC1,–,–,–,inactive,208% (active),36.5% (active),233% (active),–
CC(=O)N1N=C(N)SC12CCCC2,inactive,inactive,inactive,inactive,–,–,–,–
Cc1ccccc1C(=O)c1c[nH]c(C(=O)N2CCN(c3ccccc3F)CC2)c1,inactive,inactive,inactive,inactive,–,–,–,–
COc1ccc(CNC(=O)CNC(C)c2ccc(F)cc2)cc1 (stereo not given),inactive,inactive,inactive,inactive,–,–,–,–

Compound,outcome [1],outcome [2],outcome [3],outcome [4],activation [1],potentiation [2],potentiation [3],current potentiation [4]
O=C(NNc1ncc(C(F)(F)F)cc1Cl)c1c(Cl)cccc1Cl,inactive,inactive,inactive,inactive,–,–,–,–
O=C(CSc1nc2ccccc2[nH]1)N/N=C/c1ccncc1,inactive,inactive,inactive,inactive,–,–,–,–
CCOc1ccc2nc(/N=C/c3c(C)[nH]n(-c4ccccc4)c3=O)sc2c1,–,–,–,inactive,370% (active),360% (active),661% (active),–
COc1ccc(NC(=O)CCCSc2nc(-c3ccco3)cc(C(F)(F)F)n2)cc1OC,inactive,inactive,inactive,inactive,–,–,–,–
CCN(c1ccccc1)S(=O)(=O)c1ccc(OC)c(NC(=O)COc2ccc(C(C)=O)cc2)c1,inactive,inactive,inactive,inactive,–,–,–,–
Oc1c(Br)cc(Cl)cc1C=Nc1ccccc1Br,–,–,–,inactive,296% (active),161% (active),310% (active),–
O=C(COC(=O)C12CC3CC(CC(C3)C1)C2)NCCCc1ccccc1,inactive,inactive,inactive,inactive,–,–,–,–
CC(C)(C)NC(=O)C(=O)NNC(=O)c1cccc(F)c1,–,–,–,inactive,201% (active),87.5% (active),228% (active),–
Nc1nc(NCc2ccco2)nc(NC2CCCCC2)c1[N+](=O)[O-],inactive,inactive,inactive,inactive,–,–,–,–
CCOc1ccccc1C1c2[nH]c3ccccc3c2C[C@H]2C(=O)N(C3CC3)CC(=O)N12 (stereo not given in full),inactive,inactive,inactive,–,–,–,–,22.3% (active)
Cc1sc2nc(C(C)C)nc(SCC(=O)N3c4ccccc4CC3C)c2c1C (stereo not given),–,–,–,inactive,164% (active),47.5% (active),177% (active),–
O=C(N/N=C/c1ccccn1)c1cc(Br)ccc1O,–,–,–,inactive,147% (active),24% (active),182% (active),–
O=C(NC(=S)Nc1ccccc1)c1cccs1,–,inactive,–,inactive,137% (active),–,142% (active),–
Cc1c(CN2CCN(C)C(CCO)C2)[nH]c2c(Cl)cccc12 (stereo not given),inactive,inactive,inactive,inactive,–,–,–,–
C/C(=N\NC(=O)c1cc2ccccc2cc1O)c1cc2ccccc2o1,–,–,–,inactive,706% (active),478% (active),746% (active),–
Cc1nc(NCc2cccnc2)c2c3c(sc2n1)CC(C)CC3 (stereo not given),–,–,–,inactive,299% (active),118% (active),352% (active),–
O=C(c1ccc(S(=O)(=O)N2CCCC2)cc1)N1CCN(c2cccc(Cl)c2)CC1,inactive,inactive,inactive,inactive,–,–,–,–
O=C(Nc1cc([N+](=O)[O-])ccc1N1CCCC1)c1cccs1,inactive,inactive,inactive,inactive,–,–,–,–
COc1ccc(C)cc1N=Nc1ccc(O)c2ncccc12,inactive,inactive,inactive,inactive,–,–,–,–
OC1(c2ccc(Br)cc2)CCNCC1,inactive,inactive,inactive,inactive,–,–,–,–
